Here are results for 25 molecules from ChEMBL document CHEMBL1821585, “Fluorinated cannabinoid CB2 receptor ligands: synthesis and in vitro binding characteristics of 2-oxoquinoline derivatives” (Bioorg Med Chem, 2011).

Experiment [1] can be described thus: Selectivity ratio of Ki for CB1 receptor to Ki for CB2 receptor.
Experiment [2] concerns the target T1, Cannabinoid receptor 1 (Homo sapiens, UniProt P21554). The experiment in a line: Binding affinity to CB1 receptor.
Experiment [3] has as its target T2, Cannabinoid receptor 2 (Homo sapiens, UniProt P34972). The experiment in a line: Binding affinity to CB2 receptor.
The target of experiment [4] is T1, Cannabinoid receptor 1. The experiment in a line: Displacement of [3H]CP-55940 from human CB1 receptor expressed in human U87 cells after 1 hr by scintillation counting. It counts as cell-based, U-87MG ATCC. The procedure, abridged:
(§1)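 Membranes from lentivirally transduced U87 glioblastoma cells stably expressing hCB1 or hCB2, sorted on an mKateS158A co-reporter. Cells at 80–90% confluence were homogenised in 50 mM Tris-HCl, 5 mM MgCl2, 2.5 mM EDTA, pH 7.4. Aliquots of 30–50 μg protein were incubated 1 h at 4°C with 2.8 nM [3H]CP-55,940 plus graded compound concentrations, then GF/C-filtered. Ki was derived from the competition curves.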
Background: Loss of bound radioactivity is the signal in a displacement assay; it reports binding, not function.

In experiment [5] the target is T2, Cannabinoid receptor 2. The experiment in a line: Displacement of [3H]CP-55940 from human CB2 receptor expressed in human U87 cells after 1 hr by scintillation counting. It counts as cell-based, U-87MG ATCC. The procedure, abridged: as §1
The next experiment is filed under the species Homo sapiens. Briefly: Selectivity ratio of Ki for human CB1 receptor to Ki for human CB2 receptor.

T2 sequence (P34972 whole entry): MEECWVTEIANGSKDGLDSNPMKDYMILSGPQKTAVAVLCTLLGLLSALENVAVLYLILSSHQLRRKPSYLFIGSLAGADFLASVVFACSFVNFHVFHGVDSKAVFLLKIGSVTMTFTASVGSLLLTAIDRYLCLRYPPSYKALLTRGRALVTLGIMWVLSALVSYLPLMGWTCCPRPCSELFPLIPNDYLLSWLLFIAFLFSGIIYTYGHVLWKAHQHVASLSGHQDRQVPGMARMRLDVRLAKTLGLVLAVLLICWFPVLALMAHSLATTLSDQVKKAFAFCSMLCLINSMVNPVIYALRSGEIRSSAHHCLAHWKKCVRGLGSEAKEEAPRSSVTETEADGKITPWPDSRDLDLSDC
T1 sequence (P21554 whole entry): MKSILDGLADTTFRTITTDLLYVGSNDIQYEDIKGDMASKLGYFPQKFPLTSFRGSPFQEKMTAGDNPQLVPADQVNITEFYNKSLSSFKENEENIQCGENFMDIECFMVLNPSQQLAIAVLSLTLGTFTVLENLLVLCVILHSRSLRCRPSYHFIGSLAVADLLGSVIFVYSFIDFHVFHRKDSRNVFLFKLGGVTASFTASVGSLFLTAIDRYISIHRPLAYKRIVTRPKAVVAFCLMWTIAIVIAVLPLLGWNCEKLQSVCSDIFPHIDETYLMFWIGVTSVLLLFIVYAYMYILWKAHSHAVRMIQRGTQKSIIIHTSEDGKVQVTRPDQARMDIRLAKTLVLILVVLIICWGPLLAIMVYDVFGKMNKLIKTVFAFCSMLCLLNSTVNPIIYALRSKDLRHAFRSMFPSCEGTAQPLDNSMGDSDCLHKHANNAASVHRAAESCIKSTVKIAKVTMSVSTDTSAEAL

With `CCCCCc1cc2cc(C(=O)NCCc3ccc(F)cc3)c(=O)[nH]c2c(O)c1OC`, in experiment [1], the Ratio Ki came to 66600. In addition, the Ki was found to be 2400 µM at Cannabinoid receptor 1 [2] and 0.036 nM at Cannabinoid receptor 2 [3].

For `CCCOc1c(OC)ccc2cc(C(=O)NCCc3ccc(F)cc3)c(=O)[nH]c12`, the Ratio Ki in experiment [1] is 16000.

On to `CCCCOc1c(OC)ccc2cc(C(=O)NCC(F)c3ccccc3)c(=O)[nH]c12` (centres undefined), for which the figures for the Ki at Cannabinoid receptor 1 [4] and at Cannabinoid receptor 2 [5] were > 10 µM and 0.8 nM, respectively. Further, in the experiment listed under Homo sapiens, the Ratio Ki is > 12500.

For `Cc1ccc(Cn2nc(C(=O)N[C@@H]3C(C)(C)[C@@H]4CC[C@@]3(C)C4)cc2-c2ccc(Cl)c(C)c2)cc1`, the Ratio Ki in experiment [1] was found to be 32.

For `CCCCOc1c(OC)ccc2cc(C(=O)NCCCF)c(=O)[nH]c12`, the Ki at Cannabinoid receptor 1 [4] was > 10 µM; on Cannabinoid receptor 2 [5], 58 nM. In the experiment listed under Homo sapiens, the Ratio Ki was > 172.

Take `COc1ccc2cc(C(=O)NCCF)c(=O)[nH]c2c1OC`: the results for the inhibition constant Ki on Cannabinoid receptor 1 [4] and on Cannabinoid receptor 2 [5] were > 10 µM and > 10000 nM, respectively. Also, in the experiment listed under Homo sapiens, the Ratio Ki is > 1.

With `CCCCOc1c(OC)ccc2cc(C(=O)NCCc3cn(CCF)nn3)c(=O)[nH]c12`, the Ki was > 10 µM at Cannabinoid receptor 1 [4] and 2400 nM at Cannabinoid receptor 2 [5]. In addition, the Ratio Ki in the experiment filed under Homo sapiens was > 4.

As to `CCCCCCC(C)(C)c1cc(OC)c(C2CCCC(C)(O)C2)c(OC)c1` (centres undefined), the Ratio Ki in experiment [1] was 220. The Ki turned out to be 5.05 µM at Cannabinoid receptor 1 [2] and 23 nM at Cannabinoid receptor 2 [3].

Regarding `CCCCOc1c(OC)ccc2cc(C(=O)NCCc3ccc(N)cc3)c(=O)[nH]c12`, at Cannabinoid receptor 2 [3], the half-maximal inhibitory concentration (IC50) was 1.58 nM and the inhibition constant Ki was determined as 22.3 nM.

Take `COc1ccc2cc(C(=O)NCCc3ccc(F)cc3)c(=O)[nH]c2c1OC`: the Ki was > 10 µM at Cannabinoid receptor 1 [4] and 5 nM on Cannabinoid receptor 2 [5].

Regarding `COc1ccc2cc(C(=O)NCC(F)c3ccccc3)c(=O)[nH]c2c1OC` (centres undefined), the results for the Ki on Cannabinoid receptor 1 [4] and at Cannabinoid receptor 2 [5] were > 10 µM and 22 nM, respectively. Also, the Ratio Ki in the experiment listed under Homo sapiens was > 454.

With `COc1ccc2cc(C(=O)NCc3ccc(F)cc3)c(=O)[nH]c2c1OC`, the figures for the inhibition constant Ki on Cannabinoid receptor 1 [4] and on Cannabinoid receptor 2 [5] were > 10 µM and > 10000 nM, respectively. Further, the Ratio Ki in the experiment listed under Homo sapiens is > 1.

With `CCCCCc1cc2cc(C(=O)NCCc3ccc(F)cc3)c(=O)n(C)c2c(O)c1OC`, the Ratio Ki in experiment [1] was found to be 20100. The results for the Ki on Cannabinoid receptor 1 [2] and at Cannabinoid receptor 2 [3] were 864 µM and 0.043 nM, respectively.

Regarding `CCCCOc1c(OC)ccc2cc(C(=O)NCc3ccc(F)cc3)c(=O)[nH]c12`, the inhibitory constant (Ki) on Cannabinoid receptor 1 [4] is > 10 µM; at Cannabinoid receptor 2 [5], 2.8 nM. The Ratio Ki in the experiment listed under Homo sapiens is > 3570.

On to `CCCCOc1c(OC)ccc2cc(C(=O)O)c(=O)[nH]c12`, for which the Ratio Ki in experiment [1] was 28300. At Cannabinoid receptor 2 [3], the inhibition constant Ki was found to be 0.032 nM.

As for `CCCCOc1c(OC)ccc2cc(C(=O)NCCc3ccc(F)cc3)c(=O)[nH]c12`, the Ki is > 10 µM at Cannabinoid receptor 1 [4] and 2.4 nM on Cannabinoid receptor 2 [5]. For the same molecule, the Ratio Ki in the experiment listed under Homo sapiens was > 4170.

As to `CCCCOc1c(OC)ccc2cc(C(=O)NCCF)c(=O)[nH]c12`, the inhibition constant Ki at Cannabinoid receptor 1 [4] was > 10 µM; on Cannabinoid receptor 2 [5], 486 nM. For the same molecule, the Ratio Ki in the experiment filed under Homo sapiens is > 20.5.

In the case of `CCCCOc1c(OC)c([N+](=O)[O-])cc2cc(C(=O)NCCc3ccc(F)cc3)c(=O)[nH]c12`, the values for the Ki on Cannabinoid receptor 1 [4] and on Cannabinoid receptor 2 [5] were > 10 µM and 1.4 nM, respectively. In the experiment filed under Homo sapiens, the Ratio Ki was > 7140.

For `CCCCCOc1c(OC)ccc2cc(C(=O)NCCN3CCOCC3)c(=O)n(C)c12`, the Ratio Ki in experiment [1] was 11000.

`CCCCCC(C)(C)c1cc(OC)c2c(c1)OC(C)(C)[C@@H]1CCC(C)=C[C@@H]21`: the Ratio Ki in experiment [1] came to 170.

In the case of `CCCCCOc1c(OC)ccc2cc(C(=O)NCCc3ccncc3)c(=O)[nH]c12`, in experiment [1], the Ratio Ki was found to be 20800. For the same molecule, at Cannabinoid receptor 2 [3], affinity was put at a Ki of 0.01 nM.

On to `CCCCOc1c(OC)ccc2cc(C(=O)NCc3cn(CCF)nn3)c(=O)[nH]c12`, for which the inhibitory constant (Ki) at Cannabinoid receptor 1 [4] was > 10 µM; on Cannabinoid receptor 2 [5], 620 nM. Further, the Ratio Ki in the experiment filed under Homo sapiens was > 16.

Consider `COc1ccc2c(c1)c(CCN1CCOCC1)c(C)n2C(=O)c1cccc(Cl)c1Cl`, for which, in experiment [1], the Ratio Ki came out at 146. On Cannabinoid receptor 2 [3], this molecule displayed a Ki of 14 nM.

Turning to `Cc1c(C(=O)NN2CCCCC2)nn(-c2ccc(Cl)cc2Cl)c1-c1ccc(Cl)cc1`, the Ratio Ki in experiment [1] came out at 32.

For the molecule `CCCCCc1cc2cc(C(=O)OC)c(=O)[nH]c2c(O)c1OC`, the Ratio Ki in experiment [1] is 262000. The Ki at Cannabinoid receptor 2 [3] is 0.014 nM.

As usually defined, the Ki is a dissociation constant, usually derived from enzyme kinetics or from competition with a known ligand. Broadly, the IC50 is the concentration that inhibits the measured activity by half. Low readings indicate greater potency, high ones weaker potency.
